Measured values of several laboratories.
Each line is one published result; the experiments were not run side by side.
Target: Serine/threonine-protein kinase TAO1 (TAOK1, Homo sapiens, UniProt Q7L7X3)
Sequence (Q7L7X3 1-1001, as in one of the studies): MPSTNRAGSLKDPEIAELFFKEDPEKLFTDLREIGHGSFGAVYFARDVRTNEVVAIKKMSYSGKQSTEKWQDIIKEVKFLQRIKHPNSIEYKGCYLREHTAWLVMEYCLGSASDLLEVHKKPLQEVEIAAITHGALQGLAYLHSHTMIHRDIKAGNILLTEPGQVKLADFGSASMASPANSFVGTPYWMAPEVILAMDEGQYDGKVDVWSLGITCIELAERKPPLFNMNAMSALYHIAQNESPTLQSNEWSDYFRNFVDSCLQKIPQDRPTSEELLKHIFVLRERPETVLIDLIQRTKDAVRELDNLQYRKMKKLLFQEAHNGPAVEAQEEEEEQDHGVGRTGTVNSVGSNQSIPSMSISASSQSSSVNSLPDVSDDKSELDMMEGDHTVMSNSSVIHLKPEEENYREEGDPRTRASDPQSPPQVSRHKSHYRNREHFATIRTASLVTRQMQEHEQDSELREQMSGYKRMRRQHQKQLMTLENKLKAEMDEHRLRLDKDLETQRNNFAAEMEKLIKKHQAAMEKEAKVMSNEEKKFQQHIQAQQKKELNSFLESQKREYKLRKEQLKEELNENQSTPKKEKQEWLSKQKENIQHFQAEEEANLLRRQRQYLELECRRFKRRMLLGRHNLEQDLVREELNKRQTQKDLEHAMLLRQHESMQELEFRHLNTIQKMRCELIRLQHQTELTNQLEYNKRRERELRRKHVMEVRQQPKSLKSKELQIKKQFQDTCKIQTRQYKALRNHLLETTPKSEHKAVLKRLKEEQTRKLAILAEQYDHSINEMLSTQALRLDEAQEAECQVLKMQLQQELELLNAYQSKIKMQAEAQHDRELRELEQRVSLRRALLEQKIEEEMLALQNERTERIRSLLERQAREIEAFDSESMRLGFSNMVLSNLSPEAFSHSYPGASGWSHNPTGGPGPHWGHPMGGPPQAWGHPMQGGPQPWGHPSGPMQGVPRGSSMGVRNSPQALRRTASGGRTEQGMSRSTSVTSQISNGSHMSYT

`c1cnn2ncc(-c3ccnc(N4CCC45COC5)n3)c2c1` gave a remaining binding of 58% (binding; 1 µM).
`CN([C@@H]1CCc2c(CC(=O)O)c3ccccc3n2C1)S(=O)(=O)c1ccc(F)cc1` has a remaining binding of 93% (cell-free assay; competition with immobilised ligand; 1 µM).
The remaining binding of `O=C(NCCCN1CCOCC1)c1ccc(Nc2ncc(Cl)c(-c3ccc(Cl)s3)n2)cc1` is reported as 43% (binding; competition with immobilised ligand; 1 µM).
`COCCOc1nc(-c2ccc(Cl)nc2)nc2c1CN(C(=O)c1ncn3ccccc13)CC2` gave a remaining binding of 100% (cell-free assay; competition with immobilised ligand; 0.1 µM).
For `C=CC(=O)N1CCC(C(=O)NCC(=O)N2CCN(c3nc(-c4cnc(N)nc4C(F)F)nc(N4CCOCC4)n3)CC2)CC1`, the remaining binding was 80% (binding; competition with immobilised ligand; 1 µM).
`O=C(c1ccc(Nc2nccc(-c3cc4ccccc4s3)n2)cc1)N1CCC(N2CCCC2)CC1` has a remaining binding of 82% (binding; competition with immobilised ligand; 1 µM).
For `COc1cnc(Nc2cccc(S(N)(=O)=O)c2)nc1N1CCN(c2ccccc2)CC1`, the remaining binding was 80% (binding; competition with immobilised ligand; 1 µM).
The remaining binding of `C[C@H]1CCN(c2nccc(-c3cnn4ncccc34)n2)C1` is reported as 78% (binding; 1 µM).
The remaining binding of `O=C(NCc1ncc(C(F)(F)F)cc1Cl)c1ccc2c(c1)C1(CCS(=O)(=O)CC1)[C@@H](C1CC1)N2S(=O)(=O)c1ccc(F)cc1` is reported as 91% (cell-free assay; competition with immobilised ligand; 1 µM).
For `O=C(Nc1c[nH]nc1C(=O)NC1CCNCC1)c1cc(F)cc(F)c1`, the remaining binding was 80% (binding; competition with immobilised ligand; 1 µM).
`CN(C)c1nccc(-c2cnc3ncccn23)n1` gave a remaining binding of 59% (binding; 1 µM).
`CC1=C(C#N)[C@@H](c2ccc3[nH]nc(C)c3c2)C(C#N)=C(c2ccc(Cl)cc2)N1` has a remaining binding of 100% (cell-free assay; competition with immobilised ligand; 1 µM).
With `Cc1cnc(Nc2ccc(C(=O)N3CCC(N4CCCC4)CC3)cc2)nc1-c1cc2ccccc2s1` the remaining binding was 64% (binding; competition with immobilised ligand; 1 µM).
`COc1ccnn2ncc(-c3ccnc(N(C)C)n3)c12` has a remaining binding of 81% (binding; 1 µM).
`O=C1CCc2cc(Nc3cc(OC4CCOCC4)c([N+](=O)[O-])cc3Cl)ccc2N1` has a remaining binding of 81% (cell-free assay; competition with immobilised ligand; 1 µM).
`C[C@@H](c1ccc(-n2cnc3c(N)ncnc32)cc1)N1CCc2nn(C)c(Cc3ccccc3)c2C1=O` gave a remaining binding of 90% (binding; competition with immobilised ligand; 0.1 µM).
`FC(F)(F)Oc1cccc(-c2cnc3ccc(-c4ccncc4)nn23)c1` gave a remaining binding of 40% (binding; competition with immobilised ligand; 5 µM).
The remaining binding of `N[C@H]1CCN(c2nccc(-c3cnn4ncccc34)n2)C1` is reported as 87% (binding; 1 µM).
`O=C(O)[C@@H]1[C@@H](Cn2nnc3ccccc3c2=O)CC[C@H]1C(=O)c1ccc(OCCC2CCOCC2)cc1` has a remaining binding of 100% (cell-free assay; competition with immobilised ligand; 1 µM).
With `CN(CCCC(F)(F)F)c1nccc(-c2cnn3ncccc23)n1` the remaining binding was 100% (binding; 1 µM).
The remaining binding of `CC(=O)Nc1c(C(C)=O)c(=O)n(C)c2nc(-c3ccc(Cl)cc3Cl)c(-c3ccc(Cl)cc3)cc12` is reported as 89% (cell-free assay; competition with immobilised ligand; 1 µM).
`CN(C)c1ncc(F)c(-c2cnn3ncccc23)n1` gave a remaining binding of 73% (binding; 1 µM).
`CNC(=O)[C@@H]1CC[C@@H](n2c(-c3ccc4cnccc4c3)nc3ccc(C(=O)NCc4cccc(C(N)=O)c4)cc32)C1` has a remaining binding of 100% (binding; competition with immobilised ligand; 1 µM).
